Reference: ChEMBL document CHEMBL5338794, “Optimization of Orally Bioavailable Antileishmanial 2,4,5-Trisubstituted Benzamides” (J Med Chem, 2023)
Values after ≈ are worked out from the molar mass of the structure shown. Active and inactive are the calls of the source. The calls are words filed in the database; no cut-off is given here.

Key:
Leishmania mexicana [1] = assay: Antileishmanial activity against renilla luciferase-expressing Leishmania mexicana promastigotes infected in mouse J774.A1 cells assessed as inhibition of intracellular amastigotes growth incubated for 96 hrs by Renilla luciferase assay; assay type: functional, organism-based; details: J774.A1, 96 h
BJ = assay: Cytotoxicity against human BJ cells assessed as reduction in cell viability incubated for 72 hrs by Cell TiterGlo assay; assay type: functional, cell-based
[2] = Cmax in CD-1 mouse at 3 mg/kg,iv and measured upto 24 hrs by LC-MS/MS analysis; assay type: ADME, organism-based; design: dose 3 mg/kg, time < 24 hrs, route iv; details: in vivo
In short: (§1)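 Single intravenous dose to mice at 3 mg/kg. Plasma concentration–time profile used for t1/2, Cmax, AUC, clearance and steady-state volume of distribution.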

[3] = Kinetic aqueous solubility of the compound in PBS at pH 7.4 incubated for 18 hrs by LC-MS analysis; assay type: physicochemical; details: read-out: Kinetic_solubility
[4] = Metabolic stability in CD-1 mouse liver microsomes assessed as half life at 1 uM and measured upto 60 mins in presence of NADPH regenerating system by LC-MS/MS analysis; assay type: ADME, Microsome; details: 1 h
In short: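 Half-life and intrinsic clearance determined by incubation with mouse liver microsomes.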

[5] = Half life in CD-1 mouse at 3 mg/kg,iv and measured upto 24 hrs by LC-MS/MS analysis; assay type: ADME, organism-based; details: in vivo; in short: as §1
[6] = AUC in CD-1 mouse at 3 mg/kg,iv and measured upto 24 hrs by LC-MS/MS analysis; assay type: ADME, organism-based; design: time < 24 hrs, dose 3 mg/kg, route iv; details: in vivo; in short: as §1
[7] = Clearance in CD-1 mouse at 3 mg/kg,iv and measured upto 24 hrs by LC-MS/MS analysis; assay type: ADME, organism-based; details: in vivo; in short: as §1
[8] = Volume of distribution in CD-1 mouse at 3 mg/kg,iv and measured upto 24 hrs by LC-MS/MS analysis; assay type: ADME, organism-based; details: in vivo; in short: as §1
[9] = Half life in CD-1 mouse at 10 mg/kg,po and measured upto 24 hrs by LC-MS/MS analysis; assay type: ADME, organism-based; details: in vivo
In short: (§2)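 Single oral dose to mice at 10 mg/kg, in 20% PEG 400/80% (20% SBE-beta-CD in water). Plasma concentration–time profile used for t1/2, Cmax, Tmax, AUC, CL, apparent Vd and bioavailability (F).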

[10] = Cmax in CD-1 mouse at 10 mg/kg,po and measured upto 24 hrs by LC-MS/MS analysis; assay type: ADME, organism-based; design: dose 10 mg/kg, time < 24 hrs, route po; details: in vivo; in short: as §2
[11] = Tmax in CD-1 mouse at 10 mg/kg,po and measured upto 24 hrs by LC-MS/MS analysis; assay type: ADME, organism-based; details: in vivo; in short: as §2
[12] = AUC in CD-1 mouse at 10 mg/kg,po and measured upto 24 hrs by LC-MS/MS analysis; assay type: ADME, organism-based; design: time < 24 hrs, dose 10 mg/kg, route po; details: in vivo; in short: as §2
[13] = Clearance in CD-1 mouse at 10 mg/kg,po and measured upto 24 hrs by LC-MS/MS analysis; assay type: ADME, organism-based; details: in vivo; in short: as §2
[14] = Volume of distribution in CD-1 mouse at 10 mg/kg,po and measured upto 24 hrs by LC-MS/MS analysis; assay type: ADME, organism-based; details: in vivo; in short: as §2
[15] = Oral bioavailability in CD-1 mouse at 10 mg/kg and measured upto 24 hrs by LC-MS/MS analysis; assay type: ADME, organism-based; details: in vivo; in short: as §2
Plasma [16] = assay: Time during which plasma concentration exceeds EC50 for inhibition of proliferation of luciferase expressing Leishmania mexicana intracellular amastigotes cultured in mouse J774.A1 cells infected to CD-1 mouse at 3 mg/kg,iv by LC-MS/MS analysis; assay type: organism-based; details: in vivo
Plasma [17] = assay: Time during which plasma concentration exceeds EC50 for inhibition of proliferation of luciferase expressing Leishmania mexicana intracellular amastigotes cultured in mouse J774.A1 cells infected to CD-1 mouse at 10 mg/kg,po by LC-MS/MS analysis; assay type: organism-based; details: in vivo
In short: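 Time that plasma concentration stays above the intracellular-amastigote EC50, read from the plasma profile after a single oral dose at 10 mg/kg in 20% PEG 400/80% (20% SBE-beta-CD in water).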

Leishmania mexicana [18] = assay: Antileishmanial activity against Leishmania mexicana MNZY/BZ/62/M379 promastigotes infected in BALB/c mouse assessed as fold reduction in footpad lesion development by measuring lesion size at 50 mg/kg, po QD for 10 days administered at day 18 postinfection and measured at 5 weeks postinfection by caliper analysis; assay type: functional; details: time 10 day
In short: (§3)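 BALB/c mice, 5 per group, infected with L. mexicana by footpad injection. Vehicle or HCl salt of compound given by oral gavage at 50 mg/kg/day for 10 consecutive days from day 18 postinfection. Lesion size measured by caliper up to 5 weeks postinfection, reported as mean ± SD. Groups compared by Mann–Whitney.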

Leishmania mexicana [19] = assay: Antileishmanial activity against Leishmania mexicana MNZY/BZ/62/M379 promastigotes infected in BALB/c mouse assessed as footpad lesion development at 50 mg/kg, po QD for 10 days administered at day 18 postinfection and measured after 5 weeks postinfection by caliper analysis; assay type: functional, organism-based; details: time 10.0 day; in short: as §3

| Cmax [2] [nM] | solubility kinetic at 18 h [3] [µM] | t1/2 [4] [h] | t1/2 [5] [h] | AUC [6] [µM·h] | CL [7] [mL/min/kg] | Vd [8] [L/kg] | t1/2 [9] [h] | Cmax [10] [nM] | Tmax [11] [h] | AUC [12] [µM·h] | CL/F [13] [mL/min/kg] | Vd [14] [L/kg] | F [15] [%] | SMILES | EC50 (Leishmania mexicana [1]) [nM] | EC50 (BJ) [nM] | T>EC50 (Plasma [16]) [h] | T>EC50 (Plasma [17]) [h] | fold change (FC) (Leishmania mexicana [18]) | Activity (Leishmania mexicana [19]) |
| --- | --- | --- | --- | --- | --- | --- | --- | --- | --- | --- | --- | --- | --- | --- | --- | --- | --- | --- | --- | --- |
| 1950 | 46 (≈ 18.2 µg/mL) | 1.92 | 3.4 | 2.85 | 42.8 | 9.3 | 3.6 | 1000 | 2 | 7.82 | 53.5 | 6.8 | 80 | O=C(Nc1ccc(Cl)c(Cl)c1)c1ccc(N2CCNCC2)c([N+](=O)[O-])c1 | 700 | 15000 | 1.5 | 5.5 | 10 | inactive |
| – | 15 (≈ 6.67 µg/mL) | 2.3 | – | – | – | – | – | – | – | – | – | – | – | O=C(Nc1cncc(-c2nc3ccccc3o2)c1)c1ccc(N2CCNCC2)c([N+](=O)[O-])c1 | 500 | 20000 | – | – | – | – |
| – | 9.4 (≈ 3.25 µg/mL) | 0.01 | – | – | – | – | – | – | – | – | – | – | – | O=C(Nc1cccc(-c2ncco2)c1)c1cc([N+](=O)[O-])c(F)cc1F | 700 | 1500 | – | – | – | – |
